bCat KO growth = beta-catenin-lacking colon tumor cell growth suppression | HCT116 beta-catenin knockout viability, CellTiter-Glo, 60 h; hits give low values | viability, % at 10 µM | 140,000 compounds, 1.5% hits | AID 818;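 active means viability at or under a set limit, the compound median less 4 SD, cut at about 6% in these data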
H69AR growth 86K = growth inhibitors of human H69AR lung tumor cells; H69AR lung tumor viability, ATP luminescence, 72 h; hits give low values; viability, % at 10 µM; 85,000 compounds, 6% hits;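 active means viability at or below 40%; inactive means viability above 40%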;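 further: multidrug resistant small cell line overexpressing MRP-1 efflux transporter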
HCT116 PTEN-null = suppresses growth of cells with PTEN deletion. HCT116 PTEN-null viability, CellTiter-Glo, 60 h; hits give low values. viability, % at 10 µM. 140,000 compounds, 1.2% hits. AID 827;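 active means viability at or below a set limit, 4 SD under the median of all tested compounds, cut at about 3.7% in these data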;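 further: PTEN knockout HCT116 line with beta catenin targeted HCT116 as companion control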
HUVEC inhibit = human endothelial cell proliferation inhibition; viability, % at 10 µM (by protocol); HUVEC proliferation, CellTiter-Glo luminescence, 72 h; hits give low values; 86,000 compounds, 1.1% hits; AID 648;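 active means viability at or below 30%; inactive means viability above 30%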
Lung fibro prol = blocks proliferation of human lung fibroblasts; 85,000 compounds, 1.1% hits; viability, % at 10 µM; LL 47 human lung fibroblast viability, ATP luminescence; hits give low values;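 active means viability at or below 50% in the single dose screen; inactive means viability above 50%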;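 further: compound exposure lasted 72 h before the ATP readout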
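Test system: LL 47 human lung fibroblasts / Incubation: 72 h compound exposure at 37 °C after overnight plating / Technique: luminescent ATP detection, CellTiter-Glo / Compound dosing: 0.1% DMSO in all compound wells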
Each line names hits and unclear results; the compound was inactive in the other large screens. The entries come from a sample that favours hits as a whole.

COc1ccc(CCn2c(N)c(C(=O)NCc3ccco3)c3nc4ccccc4nc32)cc1	none (no result: H69AR growth 86K, HUVEC inhibit, Lung fibro prol)
CCc1c(C)nc(/N=C(/NC(=O)c2ccccc2)Nc2ccccc2OC)[nH]c1=O	none (no result: bCat KO growth, HCT116 PTEN-null)
COc1ccc(CNC(=O)C(C#N)c2nc3ccccc3nc2N2CCN(C)CC2)cc1 (stereo not given)	H69AR growth 86K 34.1, HUVEC inhibit 4.2
COc1ccc2cc(C(c3nnnn3C3CCCCC3)N3CCCCCC3)c3nnnn3c2c1 (stereo not given)	H69AR growth 86K 35 (no result: bCat KO growth, HCT116 PTEN-null)
O=C(c1cncc(Br)c1)N1CCCc2ccccc21	none
CC(=O)[C@@]1(O)CC[C@H]2[C@@H]3C[C@H](C)C4=CC(=O)CC[C@]4(C)[C@H]3CC[C@@]21C	H69AR growth 86K 6.9
COC(=O)C(NS(C)(=O)=O)(c1c(C)[nH]c2ccccc12)C(F)(F)F (stereo not given)	none
CN(C)CCCn1c(SCC(=O)Nc2sc3c(c2C#N)CCCC3)nnc1-c1ccncc1	none (no result: H69AR growth 86K, HUVEC inhibit, Lung fibro prol)
CCNC1=C(Cl)C(=O)c2ccccc2C1=O	none
Cc1cc(N2CCN(C(=O)c3ccco3)CC2)n2nc(C)c(-c3ccccc3)c2n1	H69AR growth 86K 18
CCCCCCCCCC(=O)N/N=C(\C)c1cccnc1	none
Cc1ccc(NC(=O)CN(C)C(=O)Cn2ncc(Cl)c(Cl)c2=O)cc1	bCat KO growth 1.6, HCT116 PTEN-null 1.0 (no result: H69AR growth 86K, HUVEC inhibit, Lung fibro prol)
Cc1cccc2sc(NNC(=O)c3ccc(S(=O)(=O)N4CC(C)CC(C)C4)cc3)nc12 (stereo not given)	bCat KO growth 2.2, HCT116 PTEN-null 1.9 (no result: H69AR growth 86K, HUVEC inhibit, Lung fibro prol)
N#CC1=C(N)NC(SCc2ccccc2)=C(C#N)C12CCCCC2	H69AR growth 86K 11, HUVEC inhibit 26
Cc1cccc(OCC(=O)Nc2cc(C)c(C)cc2O)c1	none
Cc1ccc(S(=O)(=O)CCc2nc3ccccc3n2CCC#N)cc1	H69AR growth 86K 14
CSc1nc(SCC(=O)NCc2ccco2)c2c3c(sc2n1)COC(C)(C)C3	H69AR growth 86K 23
CCC1CCCCN1C(=O)Cn1c(C(=O)OC)cc2ccsc21 (stereo not given)	none
Cc1oc2c(C)c3oc(=O)c4c(c3cc2c1C)CCC4	none
CCn1c(C2CC(=O)N(Cc3ccccc3)C2)nc2ccccc21 (stereo not given)	none
COc1ccccc1NC(=O)N1CCC(c2nc3cc(C)c(C)cc3[nH]2)CC1	H69AR growth 86K 27, Lung fibro prol 48
COc1cc2[nH]c(=O)n(CCCCCC(=O)N3CCN(c4ccccc4)CC3)c(=O)c2cc1OC	none
O=C(Nn1cnnc1)c1ccc(F)c(S(=O)(=O)N2CCCCC2)c1	none
CCOC(=O)C1=c2/c(=C/c3ccccc3OC)c(N)c(C#N)n2C(=O)C(c2ccccc2OC)S1 (stereo not given)	H69AR growth 86K 3.4, HUVEC inhibit 27 (no result: HCT116 PTEN-null)
Oc1ccc(Br)cc1-c1cc(-c2ccc(Cl)cc2)n[nH]1	bCat KO growth 3.7, HCT116 PTEN-null 3.3, HUVEC inhibit 8.1, Lung fibro prol 39
CCCc1cc(-c2[nH]ncc2-c2ccc3c(c2)OCCCO3)c(O)cc1OC	H69AR growth 86K 17.6, HUVEC inhibit 5.5
CCN(CC)S(=O)(=O)c1ccc(C)c(NC(=O)CSc2ncc(C(F)(F)F)cc2Cl)c1	none (no result: H69AR growth 86K, HUVEC inhibit, Lung fibro prol)
O=C(OCn1nnc2ccccc2c1=O)c1cc2ccccc2o1	none (no result: bCat KO growth, HCT116 PTEN-null)
CCN(CC(=O)Nc1ccc2c(c1)CCC2)Cc1nc2ccccc2c(=O)[nH]1	H69AR growth 86K 33
C=C(C)C1CCC(C)=C1CC(C)(C)/C=N\n1cnnc1 (stereo not given)	none
COc1ccc(N2CCN(C(=O)CSc3nnc(Cn4nnc5ccccc54)n3C)CC2)cc1	none
c1ccc(Cn2nnc3c(N4CCOCC4)ncnc32)cc1	none (no result: H69AR growth 86K, HUVEC inhibit, Lung fibro prol)
CC(C)NC(=S)N/N=C1\CCCCC1C1CCCCC1 (stereo not given)	none (no result: H69AR growth 86K, HUVEC inhibit, Lung fibro prol)
CCN(CC(=O)NC(c1ccccc1)c1ccccc1)Cc1nc2ccccc2c(=O)[nH]1	none
CCOc1ccccc1N1CCN(C(=O)C2c3ccccc3Oc3ccccc32)CC1	H69AR growth 86K 19
COc1ccc(C2C(C(=O)OC3CCCCC3)=C(C)Nc3nnnn32)c(OC)c1OC (stereo not given)	H69AR growth 86K 7.3
C=CCNC(=O)c1ccccc1NC(=O)Cc1ccccc1[N+](=O)[O-]	none (no result: H69AR growth 86K, HUVEC inhibit, Lung fibro prol)
N#CC1=C2SCC(O)(c3ccccc3)N2C(=O)CC1c1ccccc1F (stereo not given)	H69AR growth 86K 15
CCC1Oc2ccc(C)cc2N(CC(=O)N(Cc2ccc3c(c2)OCO3)CC2CCCO2)C1=O (stereo not given)	none
Cc1cc(C)c2nc(NNC(=O)c3ccc(S(=O)(=O)N4CC(C)CC(C)C4)cc3)sc2c1 (stereo not given)	none (no result: H69AR growth 86K, HUVEC inhibit, Lung fibro prol)
COc1ccc(C(=O)COC(=O)C(CCSC)NS(=O)(=O)c2ccc(Cl)cc2)cc1 (stereo not given)	none (no result: H69AR growth 86K, HUVEC inhibit, Lung fibro prol)
Cc1nn(-c2ccccn2)c2c1-c1nc(N)ncc1CC2	none
CCn1cc(C(=O)NCc2ccc3c(c2)OCO3)c(=O)c2cc(F)c(N3CCN(C)CC3)cc21	bCat KO growth 2.5, H69AR growth 86K 21, HCT116 PTEN-null 2.3
CCOC(=O)C(C)n1ncn2cccc2c1=O (stereo not given)	none (no result: H69AR growth 86K, HUVEC inhibit, Lung fibro prol)
Cc1ccc(-n2c(C)c3c(C)nnc(C)c3c2C)cc1	none (no result: bCat KO growth, HCT116 PTEN-null)
COc1ccc(C2CC(=O)c3cnc(NC(=O)c4ccccc4)nc3C2)c(OC)c1 (stereo not given)	H69AR growth 86K 27
Cn1c(Cc2cccc3ccccc23)nnc1SCc1ccc([N+](=O)[O-])cc1	none (no result: H69AR growth 86K, HUVEC inhibit, Lung fibro prol)
COc1ccc(-c2cc(C(=O)Nc3nc4ccccc4s3)c3ccccc3n2)cc1OC	none (no result: H69AR growth 86K, HUVEC inhibit, Lung fibro prol)
CCOC(=O)c1sc(=NC(=O)c2ccc(S(=O)(=O)N3CCOCC3)cc2)n(C)c1C	none (no result: bCat KO growth, HCT116 PTEN-null)
CCOC(=O)c1nn(-c2ccccc2C)c2nc(-c3ccc(C)cc3)c(C#N)c(=O)n12	none (no result: H69AR growth 86K, HUVEC inhibit, Lung fibro prol)
N=c1sc2ccccc2n1-c1ccccc1	H69AR growth 86K 31
Oc1ccc(Br)cc1-c1cc(-c2ccccc2)n[nH]1	H69AR growth 86K 6.3, HUVEC inhibit 27
N=C1S/C(=C\c2ccc(-c3cccc(Cl)c3)o2)C(=O)N1c1nccs1	bCat KO growth 5.4, HCT116 PTEN-null 2.9 (no result: H69AR growth 86K, HUVEC inhibit, Lung fibro prol)
Nc1nc2ccccc2n1C(=O)CCc1ccccc1	H69AR growth 86K 26
CCCc1nc(NCc2ccncc2)c2nnn(Cc3ccccc3F)c2n1	bCat KO growth 1.9, HCT116 PTEN-null 3.2
Oc1ccc(/C=N/n2c(-c3ccco3)csc2=Nc2cccnc2)c(O)c1	none (no result: H69AR growth 86K, HUVEC inhibit, Lung fibro prol)
COc1ccc(-c2nnnn2-c2ccccc2OC)cc1	H69AR growth 86K 22
O=C(Nc1ccc2c(c1)OCO2)C1(S(=O)(=O)c2ccc(Cl)cc2)CC1	none (no result: H69AR growth 86K, HUVEC inhibit, Lung fibro prol)
COc1ccc(O)c(-c2[nH]ncc2C(=O)c2ccccc2C)c1	none
FC(F)(F)c1ccc(N2CCN(c3ncnc4c3nnn4Cc3ccccc3)CC2)nc1	H69AR growth 86K 40
COc1ccc(-n2nc(C(=O)Nc3ccc4c(c3)OCO4)c3ccccc3c2=O)c(OC)c1	H69AR growth 86K 7.0
O=C(CSc1nnc(NC2CCCCC2)s1)NN1C(=O)NC2(CCCCC2)C1=O	none (no result: H69AR growth 86K, HUVEC inhibit, Lung fibro prol)
CCOC(=O)CS(=O)(=O)c1ccccc1	none
CC1(C)Cc2c(C#N)c(SCc3ccccc3)nc(N3CCOCC3)c2CO1	none
CN(Cc1ccc(O)cc1)C1CCCCC1	H69AR growth 86K 29.8 (no result: Lung fibro prol)

Compound activity (PubChem)
